Results from ChEMBL document CHEMBL5579848, “Isothiocyanate-Corticosteroid Conjugates against asthma: Unity makes strength” (Eur J Med Chem, 2024).
In brackets after ≈: the same amount, converted by molar mass. Activity calls are given as the source filed them. The rule behind the calls is not given here.

Assays:
Mus musculus [1] = assay: Anti-asthmatic activity in OVA-induced female BALB/c mouse model assessed as reduction in detachment of the lamina propria at 1 mg/kg, ip for 30 min before every ovalbumin challenge on day 0 and 7 and measured after 21 days by H and E staining based microscopic analysis; format: functional, organism-based; conditions: time 21.0 day
Procedure, shortened: (§1)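 Female BALB/c mice (20 g, 8 weeks) sensitized s.c. with 100 μg ovalbumin adsorbed to 13.3 mg aluminum hydroxide gel (0.4 ml) on days 0 and 7; saline controls. Test agent (1–2 mg/kg, or equimolar 3,51 × 10^-6 mol) or vehicle given ip 30 min before each OVA dose. Killed day 21 by enflurane overdose; lungs, bronchi, blood collected.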

Mus musculus [2] = assay: Anti-asthmatic activity in OVA-induced female BALB/c mouse model assessed as reduction in thickening of airway smooth muscle layer at 1 mg/kg, ip for 30 min before every ovalbumin challenge on day 0 and 7 and measured after 21 days by H and E staining based microscopic analysis; format: functional, organism-based; conditions: time 21.0 day; procedure, shortened: as §1
[3] = Solubility of compound in PBS at pH 7.4 at 5 mg incubated at 25 degreeC for 6 hrs by UHPLC analysis; format: physicochemical
Procedure, shortened: (§2)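 Solid compound (5 mg) was shaken in 1 mL water, PBS (pH 7.4, 50 mM) or pepsin-free SGF (pH 1.2) for 6 h at 25 °C. Suspensions were filtered (0.45 μm) and the filtrate quantified by UHPLC, reported in mg/L; triplicate, mean values.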

RBL-2H3 [4] = assay: Inhibition of mast cell degranulation in DNP-HSA antigen sensitized rat RBL-2H3 cells assessed as reduction in beta-hexoaminosidase release at 100 uM preincubated for 5 mins followed by DNP addition and measured after 1 hr by multiplate reader; format: functional, cell-based; conditions: time 65.0 min
Procedure, shortened: (§3)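 RBL-2H3 cells (72×10^3/well) were sensitized overnight with anti-DNP IgE 0.50 µg/ml, then moved to phenol-free DMEM with 1 mg/ml BSA. Cells were preincubated 5 min at 37 °C with 0.1 % DMSO, cromolyn 1 mM or compound 100 μM, then challenged with DNP-HSA 10 ng/ml. After 1 h, supernatant was incubated 1 h with 1.4 mM p-nitrophenyl-N-acetyl-β-D-glucosaminide (citrate pH 4.2), stopped with Trizma pH 9.4, and read at 405 nm.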

[5] = Half life in PBS at pH 7.4 at 100 uM incubated at 37 degreeC up to 24 hrs by UPHLC analysis; format: ADME
Procedure, shortened: (§4)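 A 10 mM DMSO stock was diluted to 100 μM in PBS (pH 7.4, 50 mM) or pepsin-free SGF (pH 1.2) and held at 37 ± 0.5 °C for 24 h. Timed aliquots were quantified by reverse-phase UHPLC-DAD against calibration curves (1.56–100 ppm), tracking the parent compound plus aminoacetate and corticosteroid metabolites. Pseudo-first-order t1/2 was calculated; n = 3.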

Mus musculus [6] = assay: Anti-asthmatic activity in OVA-induced female BALB/c mouse model assessed as reduction in cell infiltration at 1 mg/kg, ip for 30 min before every ovalbumin challenge on day 0 and 7 and measured after 21 days by H and E staining based microscopic analysis; format: functional, organism-based; conditions: time 21.0 day; procedure, shortened: as §1
[7] = Induction of H2S release in PBS at pH 7.4 at 100 uM measured after 30 mins by free radical analyzer; format: physicochemical; conditions: buffer, pH 7.4, 0.5 h
Procedure, shortened: (§5)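 An H2S-selective mini-electrode was equilibrated in PBS pH 7.4, and compound was added to 100 μM final (1 % DMSO). Amperometric current was recorded for 30 min, with or without L-cysteine 4 mM added 10 min before. Current was converted to H2S using NaHS calibration (1–10 µM, pH 4.0); mean ± SEM.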

Mus musculus [8] = assay: Anti-asthmatic activity in OVA-induced female BALB/c mouse model assessed as reduction in thickening of airway smooth muscle layer at 2 mg/kg, ip for 30 min before every ovalbumin challenge on day 0 and 7 and measured after 21 days by H and E staining based microscopic analysis; format: functional, organism-based; conditions: time 21.0 day; procedure, shortened: as §1
Mus musculus [9] = assay: Anti-asthmatic activity in OVA-induced female BALB/c mouse model assessed as reduction in detachment of the lamina propria at 2 mg/kg, ip for 30 min before every ovalbumin challenge on day 0 and 7 and measured after 21 days by H and E staining based microscopic analysis; format: functional, organism-based; conditions: time 21.0 day; procedure, shortened: as §1
Mus musculus [10] = assay: Anti-asthmatic activity in OVA-induced female BALB/c mouse model assessed as restoration of structure of airway smooth muscle at 3.512 x 10^-6M, ip for 30 min before every ovalbumin challenge on day 0 and 7 and measured after 21 days by H and E staining based microscopic analysis; format: functional, organism-based; conditions: dose 3.512 10^-6M, time 21.0 day; procedure, shortened: as §1
Mus musculus [11] = assay: Anti-asthmatic activity in OVA-induced female BALB/c mouse model assessed as restoration of structure of alveolar septa at 3.512 x 10^-6M, ip for 30 min before every ovalbumin challenge on day 0 and 7 and measured after 21 days by H and E staining based microscopic analysis; format: functional, organism-based; conditions: dose 3.512 10^-6M, time 21.0 day; procedure, shortened: as §1
Mus musculus [12] = assay: Anti-asthmatic activity in OVA-induced female BALB/c mouse model assessed as reduction in alpha-SMA positive muscle layers at 3.512 x 10^-6M, ip for 30 min before every ovalbumin challenge on day 0 and 7 and measured after 21 days by immunohistochemical staining based microscopic analysis; format: functional, organism-based; conditions: dose 3.512 10^-6M, time 21.0 day; procedure, shortened: as §1
Mus musculus [13] = assay: Anti-asthmatic activity in OVA-induced ip dosed female BALB/c mouse model assessed as inhibition of bronchial hyperreactivity administered 30 min prior to every ovalbumin challenge on day 0 and 7 and measured after 21 days by isometric force transducer analysis; format: functional, organism-based; conditions: dose 1-2 mg/kg, time 21.0 day; procedure, shortened: as §1
[14] = Induction of H2S release in PBS at pH 7.4 at 100 uM pretreated with L-Cys for 10 mins followed by compound addition and measured after 30 mins by free radical analyzer; format: physicochemical; conditions: buffer, pH 7.4, 0.5 h; procedure, shortened: as §5
RBL-2H3 [15] = assay: Cytotoxicity against rat RBL-2H3 cells assessed as reduction cell viability at 100 uM after 24 hrs by WST assay; format: toxicity, cell-based; conditions: rbl-2h3, 24 h
Procedure, shortened: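 RBL-2H3 cells were grown in MEM with 10 % FBS, 10^4 cells/well, and attached for 24 h. They were then exposed 24 h to 100 μM compound (final) or 0.1 % DMSO. WST-1 (1:10) was added for 60 min at 37 °C and absorbance read at 450 nm. Viability is expressed as % of vehicle; mean ± SEM.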

Mus musculus [16] = assay: Anti-asthmatic activity in OVA-induced female BALB/c mouse model assessed as reduction in IgE level in plasma at 2 mg/kg, ip for 30 min before every ovalbumin challenge on day 0 and 7 and measured after 21 days by ELISA; format: functional, organism-based; conditions: time 21.0 day; procedure, shortened: as §1
Mus musculus [17] = assay: Anti-asthmatic activity in OVA-induced female BALB/c mouse model assessed as reduction in alpha-SMA positive muscle layers at 1 to 2 mg/kg, ip for 30 min before every ovalbumin challenge on day 0 and 7 and measured after 21 days by immunohistochemical staining based microscopic analysis; format: functional, organism-based; conditions: dose 1-2 mg/kg, time 21.0 day; procedure, shortened: as §1
[18] = Solubility of compound in simulated gastric fluid at pH 1.2 in absence of pepsin at 5 mg incubated at 25 degreeC for 6 hrs by UHPLC analysis; format: ADME; conditions: simulated gastric fluid without pepsin; procedure, shortened: as §2
Mus musculus [19] = assay: Anti-asthmatic activity in OVA-induced female BALB/c mouse model assessed as reduction in cell infiltration at 2 mg/kg, ip for 30 min before every ovalbumin challenge on day 0 and 7 and measured after 21 days by H and E staining based microscopic analysis; format: functional, organism-based; conditions: time 21.0 day; procedure, shortened: as §1
Albumin [20] = molecular target: T1, Albumin (Bos taurus, UniProt P02769); assay: Half life in 3% bovine serum albumin at 200 uM incubated up to 4 hrs by UHPLC analysis; format: ADME; conditions: cattle, 3% bovine serum albumin solution
Procedure, shortened: (§6)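 A 10 mM DMSO stock was diluted to 200 μM in 3 % BSA in PBS and incubated at 37 ± 0.5 °C for up to 4 h. Timed samples were deproteinized with an equal volume of acetonitrile/0.1 % TFA, centrifuged, filtered and quantified by UHPLC. Results are given as pseudo-first-order t1/2 or % parent remaining at 10 min; n ≥ 3.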

[21] = Solubility of compound in water at 5 mg incubated at 25 degreeC for 6 hrs by UHPLC analysis; format: physicochemical; procedure, shortened: as §2
Mus musculus [22] = assay: Anti-asthmatic activity in OVA-induced female BALB/c mouse model assessed as restoration of structure of bronchial epithelium at 3.512 x 10^-6M, ip for 30 min before every ovalbumin challenge on day 0 and 7 and measured after 21 days by H and E staining based microscopic analysis; format: functional, organism-based; conditions: dose 3.512 10^-6M, time 21.0 day; procedure, shortened: as §1
Mus musculus [23] = assay: Anti-asthmatic activity in OVA-induced ip dosed female BALB/c mouse model assessed as reduction in pulmonary IL-13 level administered for 30 min before every ovalbumin challenge on day 0 and 7 and measured after 21 days by ELISA; format: functional, organism-based; conditions: dose 1-2 mg/kg, time 21.0 day; procedure, shortened: as §1
[24] = Half life in simulated gastric fluid at pH 1.2 in absence of pepsin at 100 uM incubated at 37 degreeC up to 24 hrs by UPHLC analysis; format: ADME; conditions: simulated gastric fluid without pepsin; procedure, shortened: as §4
Albumin [25] = molecular target: T1, Albumin; assay: Stability in 3% bovine serum albumin assessed as parent compound remaining at 200 uM incubated at 37 degreeC for 10 mins by UHPLC analysis; format: ADME; conditions: cattle, 3% bovine serum albumin solution, read-out: Stability; procedure, shortened: as §6
RBL-2H3 [26] = assay: Inhibition of mast cell degranulation in DNP-HSA antigen sensitized rat RBL-2H3 cells assessed as reduction in beta-hexoaminosidase release at 1 mM preincubated for 5 mins followed by DNP addition and measured after 1 hr by multiplate reader relative to control; format: functional; conditions: RBL-2H3, 1.083 h, time 65 min; procedure, shortened: as §3

T1 sequence (P02769 whole entry): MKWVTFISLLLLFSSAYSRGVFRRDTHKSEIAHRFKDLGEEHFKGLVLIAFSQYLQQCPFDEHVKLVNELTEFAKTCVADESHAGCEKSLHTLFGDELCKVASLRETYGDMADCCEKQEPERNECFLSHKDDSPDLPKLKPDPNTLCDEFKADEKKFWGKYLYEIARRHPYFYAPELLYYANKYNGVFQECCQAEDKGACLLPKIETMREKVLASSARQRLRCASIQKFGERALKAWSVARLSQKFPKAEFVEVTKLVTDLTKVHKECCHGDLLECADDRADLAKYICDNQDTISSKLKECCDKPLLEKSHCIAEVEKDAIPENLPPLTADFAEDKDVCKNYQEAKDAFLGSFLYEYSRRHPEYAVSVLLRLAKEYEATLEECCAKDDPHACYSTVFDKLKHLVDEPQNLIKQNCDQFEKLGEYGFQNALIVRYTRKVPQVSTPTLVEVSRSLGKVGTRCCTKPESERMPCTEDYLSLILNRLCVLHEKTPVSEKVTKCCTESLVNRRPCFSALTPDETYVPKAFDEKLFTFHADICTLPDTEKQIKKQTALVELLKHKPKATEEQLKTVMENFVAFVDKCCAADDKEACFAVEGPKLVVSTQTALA

Row | SMILES | solubility at 6 h [3] | inhibition (RBL-2H3 [4]) | half-life at 100 µM [5] | Activity [7] | Activity [14] | Activity (RBL-2H3 [15]) | solubility at 6 h [18] | solubility at 6 h [21] | half-life at 100 µM [24] | remaining at 10 min, 200 µM (Albumin [25]) | further results
1 | C[C@]12C=CC(=O)C=C1CC[C@@H]1[C@@H]2[C@@H](O)C[C@@]2(C)[C@H]1C[C@H]1O[C@@H](C3CCCCC3)O[C@]12C(=O)COC(=O)CN=C=S | 0.25 µg/mL (≈ 0.439 µM) | Active | > 24 h | ~ 2 uM | ~ 2 uM | Non-Toxic | < 0.1 µg/mL | 0.55 µg/mL (≈ 0.965 µM) | > 24 h | – | Activity (Mus musculus [1]): inactive; Activity (Mus musculus [2]): inactive; Activity (Mus musculus [6]): inactive; Activity (Mus musculus [8]): Active; Activity (Mus musculus [9]): Active; Activity (Mus musculus [10]): Active; Activity (Mus musculus [11]): Active; Activity (Mus musculus [12]): Active; inhibition (Mus musculus [13]): Dose-Dependent Effect; Activity (Mus musculus [16]): Active; Activity (Mus musculus [17]): Active; Activity (Mus musculus [19]): Active; half-life at 200 µM (Albumin [20]): 1.4 h; Activity (Mus musculus [22]): Active; Activity (Mus musculus [23]): Dose-Dependent Effect
2 | CCCC1O[C@@H]2C[C@H]3[C@@H]4CCC5=CC(=O)C=C[C@]5(C)[C@H]4[C@@H](O)C[C@]3(C)[C@]2(C(=O)COC(=O)CN=C=S)O1 (stereo partly specified) | < 0.1 µg/mL | Active | > 24 h | ~ 2 uM | ~ 2 uM | Non-Toxic | < 0.1 µg/mL | < 0.1 µg/mL | > 24 h | 23% | –
3 | C[C@@H]1C[C@H]2[C@@H]3CCC4=CC(=O)C=C[C@]4(C)[C@@]3(F)[C@@H](O)C[C@]2(C)[C@@]1(O)C(=O)COC(=O)CN=C=S | < 0.1 µg/mL | Active | 0.7 h | ~ 2 uM | ~ 2 uM | Non-Toxic | < 0.1 µg/mL | 0.14 µg/mL (≈ 0.285 µM) | 10 h | 6% | –
4 | O=C(O)c1cc(=O)c2c(OCC(O)COc3cccc4oc(C(=O)O)cc(=O)c34)cccc2o1 [CROMOLYN] | – | – | – | – | – | – | – | – | – | – | inhibition at 1000 µM (RBL-2H3 [26]): ~25%
5 | C[C@@H]1C[C@H]2[C@@H]3CCC4=CC(=O)C=C[C@]4(C)[C@@]3(F)[C@@H](O)C[C@]2(C)[C@@]1(O)C(=O)COC(=O)CN | – | Active | – | – | – | – | – | – | – | – | –
